In ChEMBL document CHEMBL1127574, “Design and synthesis of ellipticinium salts and 1,2-dihydroellipticines with high selectivities against human CNS cancers in vitro” (1994):

Key:
Assay type in all cases: functional
LXFL 529 = experiment: Tested in vitro for cytotoxicity in LXFL-529 cell line of Non-Small Cell Lung Cancer; settings: Homo sapiens, read-out: Log TGI (converted)
Summary of the method: (§1)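 Compounds dissolved in DMSO, then diluted 500-fold into aqueous medium. The resulting aqueous solutions or suspensions were added to the cultured human tumour cell lines, and the cells were exposed for 48 h. Growth was read colorimetrically in one of two ways: a metabolic assay in which viable cells reduce a tetrazolium salt to a formazan dye, or a protein stain for total cellular protein.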

A549 = experiment: Tested in vitro for cytotoxicity in A549/ATCC cell lines; settings: Homo sapiens; summary of the method: as §1
SK-MEL-2 = experiment: Tested in vitro for cytotoxicity in SK-MEL-2 cell line of Melanoma; settings: Homo sapiens, read-out: Log TGI (converted); summary of the method: as §1
U-251 = experiment: Tested in vitro for cytotoxicity in U251 cell line of CNS Cancer; settings: Homo sapiens, read-out: Log TGI (converted)
Summary of the method: (§2)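 Compounds dissolved in DMSO and diluted 500-fold into aqueous medium; aliquots of the resulting solutions or suspensions added to cultured human tumor cells for 48 h. Growth read colorimetrically, either by tetrazolium reduction to formazan by viable cells or by protein staining of total cellular protein.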

HOP-18 = experiment: Tested in vitro for cytotoxicity in HOP-18 cell line of Non-Small Cell Lung Cancer; settings: Homo sapiens, read-out: Log TGI (converted); summary of the method: as §1
Malme-3M = experiment: Tested in vitro for cytotoxicity in MALME-3M; settings: Homo sapiens; summary of the method: as §1
DMS-114 = experiment: Tested in vitro for cytotoxicity in DMS114 cell lines; settings: Homo sapiens; summary of the method: as §1
RXF 631 = experiment: Tested in vitro for cytotoxicity in RXF-631 cell line of Renal cancer; settings: Homo sapiens, read-out: Log TGI (converted); summary of the method: as §1
SK-MEL-28 = experiment: Tested in vitro for cytotoxicity in SK-MEL-28 cell line of Melanoma; settings: Homo sapiens, read-out: Log TGI (converted); summary of the method: as §1
SNB-78 = experiment: Tested in vitro for cytotoxicity in SNB-78 cell line of CNS Cancer; settings: Homo sapiens, read-out: Log TGI (converted); summary of the method: as §2
HOP-62 = experiment: Tested in vitro for cytotoxicity in HOP-62 cell line of Non-Small Cell Lung Cancer; settings: Homo sapiens, read-out: Log TGI (converted); summary of the method: as §1
CAKI-1 [1] = experiment: Tested in vitro for cytotoxicity in CAKI-1 cell lines; settings: Homo sapiens; summary of the method: as §1
NCI-H226 = experiment: Tested in vitro for cytotoxicity in NCI-H226 cell line of Non-Small Cell Lung Cancer; settings: Homo sapiens, read-out: Log TGI (converted); summary of the method: as §1
IGROV-1 = experiment: Tested in vitro for cytotoxicity in IGROV1 cell lines; settings: Homo sapiens; summary of the method: as §1
SK-MEL-5 = experiment: Tested in vitro for cytotoxicity in SK-MEL-5 cell line of Melanoma; settings: Homo sapiens, read-out: Log TGI (converted); summary of the method: as §2
HL-60 = experiment: Tested in vitro for cytotoxicity in HL-60(TB) cell line of Leukemia; settings: Homo sapiens, read-out: Log TGI (converted)
Summary of the method: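 Compounds were dissolved in DMSO and diluted 500-fold in aqueous medium. Aliquots of the resulting solution or suspension were added to the cultured cells for 48 h. Growth was read colorimetrically, either by tetrazolium reduction to formazan in viable cells or by a total-protein stain.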

SF-539 = experiment: Tested in vitro for cytotoxicity in SF-539 cell line of CNS Cancer; settings: Homo sapiens, read-out: Log TGI (converted); summary of the method: as §1
UACC-62 = experiment: Tested in vitro for cytotoxicity in UACC-62 cell line of Melanoma; settings: Homo sapiens, read-out: Log TGI (converted); summary of the method: as §2
NCI-H460 = experiment: Tested in vitro for cytotoxicity in NCI-H460 cell line of Non-Small Cell Lung Cancer; settings: Homo sapiens, read-out: Log TGI (converted); summary of the method: as §1
UACC-257 = experiment: Tested in vitro for cytotoxicity in UACC-257 cell line of Melanoma; settings: Homo sapiens, read-out: Log TGI (converted); summary of the method: as §2
ACHN = experiment: Tested in vitro for cytotoxicity in ACHN cell line of Renal cancer; settings: Homo sapiens, read-out: Log TGI (converted); summary of the method: as §1
SK-OV-3 = experiment: Tested in vitro for cytotoxicity in SK-OV-3 cell line of Ovarian Cancer; settings: Homo sapiens, read-out: Log TGI (converted); summary of the method: as §2
SW-620 = experiment: Tested in vitro for cytotoxicity in SW-620 cell line of Colon Cancer; settings: Homo sapiens, read-out: Log TGI (converted); summary of the method: as §2
M19-MEL = experiment: Tested in vitro for cytotoxicity in M19-MEL cell line of Melanoma; settings: Homo sapiens, read-out: Log TGI (converted); summary of the method: as §1
DLD-1 = experiment: Tested in vitro for cytotoxicity in DLD-1 cell line of Colon Cancer; settings: Homo sapiens, read-out: Log TGI (converted); summary of the method: as §1
OVCAR-8 = experiment: Tested in vitro for cytotoxicity in OVCAR-8 cell line of Ovarian Cancer; settings: Homo sapiens, read-out: Log TGI (converted); summary of the method: as §1
CAKI-1 [2] = experiment: Tested in vitro for cytotoxicity in CAKI-1 cell line of Renal cancer; settings: Homo sapiens, read-out: Log TGI (converted); summary of the method: as §1
786-0 = experiment: Tested in vitro for cytotoxicity in 786-0 cell line of Renal cancer; settings: Homo sapiens, read-out: Log TGI (converted); summary of the method: as §1
SF-268 = experiment: Tested in vitro for cytotoxicity in SF-268 cell lines; settings: Homo sapiens; summary of the method: as §1
SR = experiment: Tested in vitro for cytotoxicity in SR cell line of Leukemia; settings: Homo sapiens, read-out: Log TGI (converted); summary of the method: as §2
CCRF-CEM = experiment: Tested in vitro for cytotoxicity in CCRF-CEM cell line of Leukemia; settings: Homo sapiens, read-out: Log TGI (converted); summary of the method: as §1

SMILES: COc1ccc2[nH]c3c(C)c4c(c(C)c3c2c1)CN(C)C=C4
- TGI (LXFL 529): 5.01 µM
- GI50 (A549): 0.993 µM
- TGI (SK-MEL-2): 10 µM
- TGI (U-251): 1 µM
- TGI (HOP-18): 39.8 µM
- GI50 (Malme-3M): 1.44 µM
- GI50 (DMS-114): 0.525 µM
- TGI (RXF 631): 25.1 µM
- TGI (SK-MEL-28): 12.6 µM
- TGI (SNB-78): 5.01 µM
- TGI (HOP-62): 3.16 µM
- GI50 (CAKI-1 [1]): 20.1 µM
- TGI (NCI-H226): 0.794 µM
- GI50 (IGROV-1): 1.68 µM
- TGI (SK-MEL-5): 10 µM
- TGI (HL-60): 63.1 µM
- TGI (SF-539): 2 µM
- TGI (UACC-62): 20 µM
- TGI (NCI-H460): 10 µM
- TGI (UACC-257): 20 µM
- TGI (ACHN): 63.1 µM
- TGI (SK-OV-3): 63.1 µM
- TGI (SW-620): 15.8 µM
- TGI (M19-MEL): 2.51 µM
- TGI (DLD-1): 20 µM
- TGI (OVCAR-8): 15.8 µM
- TGI (CAKI-1 [2]): 31.6 µM
- TGI (786-0): 12.6 µM
- GI50 (SF-268): 0.186 µM
- TGI (SR): 63.1 µM
- TGI (CCRF-CEM): 15.8 µM
